Source: ChEMBL document CHEMBL1124365, “3-Quaternary ammonium 1-carba-1-dethiacephems” (J Med Chem, 1989)
≈ marks a conversion by molar mass, not a printed value.

Key:
Escherichia coli [1] = assay: Minimal inhibitory activity against the Escherichia coli (EC14); assay type: functional
How it was run: (§1)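 Agar dilution: compounds diluted in 0.1 M phosphate buffer pH 7.0, incorporated into Mueller-Hinton agar with 1% Bacto-Supplement C at 50 °C. Overnight cultures diluted to ~1×10^4 cells/µL, 1 µL spotted onto plates; incubated overnight at 35 °C in ambient air. MIC = lowest concentration preventing visible growth.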

Escherichia coli [2] = assay: Minimal inhibitory activity against the E. coli(TEM beta lactamase containing); assay type: functional; how it was run: as §1
Enterobacter cloacae [3] = assay: Minimal inhibitory activity against the Enterobacter cloacae (265A beta lactamase containing); assay type: functional; how it was run: as §1
Enterobacter cloacae [4] = assay: Minimal inhibitory activity against the Enterobacter cloacae (EB5); assay type: functional; how it was run: as §1
Haemophilus influenzae = assay: Minimal inhibitory activity against the Haemophilus influenzae (C.L); assay type: functional; how it was run: as §1
Klebsiella [5] = assay: Minimal inhibitory activity against the Klebsiella(KAE beta lactamase containing); assay type: functional; how it was run: as §1
Klebsiella [6] = assay: Minimal inhibitory activity against the Klebsiella (X26); assay type: functional; how it was run: as §1
Morganella morganii = assay: Minimal inhibitory activity against the Proteus morganii (PR15); assay type: functional; how it was run: as §1
Pseudomonas aeruginosa = assay: Minimal inhibitory activity against the Pseudomonas aeruginosa (X528); assay type: functional; how it was run: as §1
Providencia rettgeri = assay: Minimal inhibitory activity against the Proteus rettgeri (C24); assay type: functional; how it was run: as §1
Salmonella = assay: Minimal inhibitory activity against the Salmonella (X514); assay type: functional; how it was run: as §1
[7] = system: Staphylococcus epidermidis; assay: Minimal inhibitory activity against the Staphylococcus epidermidis (222); assay type: functional; how it was run: as §1
Staphylococcus aureus = assay: Minimal inhibitory activity against the Staphylococcus aureus (X1.1); assay type: functional; how it was run: as §1
Streptococcus pneumoniae = assay: Minimal inhibitory activity against the Streptococcus pneumoniae (PARK); assay type: functional; how it was run: as §1
Streptococcus pyogenes = assay: Minimal inhibitory activity against the Streptococcus pyogenes (C203); assay type: functional; how it was run: as §1
[8] = Half-life was evaluated for pharmacokinetic data in rats.; assay type: ADME, organism-based; conditions: rat, in vivo
How it was run: (§2)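 Male Sprague-Dawley rats given 20 mg/kg IV in saline via indwelling jugular vein cannula; serial blood sampling through cannula, plasma and urine collected over 4 h. Drug levels by agar well diffusion bioassay with E. coli ATCC 4157 (detection limit ≤0.80 μg/mL). Half-life = 0.693/β from terminal plasma slope; urinary recovery as percent of administered dose.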

Enterobacter cloacae [9] = assay: Truncation of the zone of inhibition was graded for Enterobacter cloacae EB17 on a 30 ug disk of test compound; assay type: functional
How it was run: (§3)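 Cefoxitin disk approximation: Mueller-Hinton agar swab-inoculated with ~1×10^8 cells/mL of inducible Enterobacter strains; 30 µg test-compound disks plus 30 µg cefoxitin disks placed ~15 mm from their edge. Overnight at 35 °C in ambient air; truncation of inhibition zone on cefoxitin-proximal side graded as a measure of induced β-lactamase effect.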

Enterobacter cloacae [10] = assay: Truncation of the zone of inhibition was graded for Enterobacter cloacae EB5 on a 30 ug disk of test compound; assay type: functional; how it was run: as §3
Enterobacter cloacae [11] = assay: Truncation of the zone of inhibition was graded for Enterobacter cloacae EB57 on a 30 ug disk of test compound; assay type: functional; how it was run: as §3
Rattus norvegicus = species: Rattus norvegicus; assay: Urinary recovery was evaluated for pharmacokinetic data in rats; assay type: organism-based; conditions: Urine; how it was run: as §2
[12] = Half-life was evaluated for pharmacokinetic data in rats; assay type: ADME, organism-based; conditions: rat, in vivo
How it was run: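 Male Sprague-Dawley rats, single 20 mg/kg intravenous dose in saline via indwelling jugular vein cannula; serial blood sampling from the same cannula over 4 h. Plasma levels measured by agar well diffusion bioassay with E. coli ATCC 4157 (detection limit ≤0.80 µg/mL). Half-life calculated as 0.693/β, β being the terminal slope of the plasma concentration–time curve.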

Compound | MIC (Escherichia coli [1]) [µg/mL] | MIC (Escherichia coli [2]) [µg/mL] | MIC (Enterobacter cloacae [3]) [µg/mL] | MIC (Enterobacter cloacae [4]) [µg/mL] | MIC (Haemophilus influenzae) [µg/mL] | MIC (Klebsiella [5]) [µg/mL] | MIC (Klebsiella [6]) [µg/mL] | MIC (Morganella morganii) [µg/mL] | MIC (Pseudomonas aeruginosa) [µg/mL] | MIC (Providencia rettgeri) [µg/mL] | MIC (Salmonella) [µg/mL] | MIC [7] [µg/mL] | MIC (Staphylococcus aureus) [µg/mL] | MIC (Streptococcus pneumoniae) [µg/mL] | MIC (Streptococcus pyogenes) [µg/mL] | Zone diameter (Enterobacter cloacae [9]) [mm] | Zone diameter (Enterobacter cloacae [10]) [mm] | Zone diameter (Enterobacter cloacae [11]) [mm] | Recovery (Rattus norvegicus) [%] | also measured
CO/N=C(\C(=O)N[C@@H]1C(=O)N2C(C(=O)[O-])=C([n+]3cc(C)ccc3C)CC[C@H]12)c1csc(N)n1 | 0.125 (≈ 0.266 µM) | 0.125 (≈ 0.266 µM) | 1 (≈ 2.13 µM) | 0.25 (≈ 0.531 µM) | 0.5 (≈ 1.06 µM) | 2 (≈ 4.25 µM) | 0.125 (≈ 0.266 µM) | 0.25 (≈ 0.531 µM) | 128 (≈ 272 µM) | 0.25 (≈ 0.531 µM) | 0.125 (≈ 0.266 µM) | 8 (≈ 17 µM) | 4 (≈ 8.5 µM) | 0.06 (≈ 0.128 µM) | 0.03 (≈ 0.0638 µM) |  |  |  |  | 
CO/N=C(\C(=O)N[C@@H]1C(=O)N2C(C(=O)[O-])=C([n+]3ccc4c(c3)ncn4C)CC[C@H]12)c1csc(N)n1 | 0.06 (≈ 0.121 µM) | 0.5 (≈ 1.01 µM) | 1 (≈ 2.01 µM) | 0.125 (≈ 0.252 µM) | 0.5 (≈ 1.01 µM) | 4 (≈ 8.06 µM) | 0.06 (≈ 0.121 µM) | 0.5 (≈ 1.01 µM) | 128 (≈ 258 µM) | 0.25 (≈ 0.504 µM) | 0.06 (≈ 0.121 µM) | 8 (≈ 16.1 µM) | 4 (≈ 8.06 µM) | 0.06 (≈ 0.121 µM) | 0.06 (≈ 0.121 µM) |  |  |  |  | 
CO/N=C(\C(=O)N[C@@H]1C(=O)N2C(C(=O)[O-])=C([n+]3ccccc3)CC[C@H]12)c1csc(N)n1 | 0.06 (≈ 0.136 µM) | 0.06 (≈ 0.136 µM) | 2 (≈ 4.52 µM) | 0.125 (≈ 0.283 µM) | 0.5 (≈ 1.13 µM) | 8 (≈ 18.1 µM) | 0.03 (≈ 0.0678 µM) | 0.25 (≈ 0.565 µM) | 128 (≈ 289 µM) | 0.5 (≈ 1.13 µM) | 0.03 (≈ 0.0678 µM) | 8 (≈ 18.1 µM) | 4 (≈ 9.04 µM) | 0.03 (≈ 0.0678 µM) | 0.03 (≈ 0.0678 µM) | 30 | 30 | 31 | 82.6 | half-life [8]: 21.2 min
CO/N=C(\C(=O)N[C@@H]1C(=O)N2C(C(=O)[O-])=C([n+]3cccc4c3CCC4)CC[C@H]12)c1csc(N)n1 | 0.06 (≈ 0.124 µM) | 0.5 (≈ 1.04 µM) | 1 (≈ 2.07 µM) | 0.125 (≈ 0.259 µM) | 0.5 (≈ 1.04 µM) | 8 (≈ 16.6 µM) | 0.03 (≈ 0.0622 µM) | 0.25 (≈ 0.518 µM) | 128 (≈ 265 µM) | 0.5 (≈ 1.04 µM) | 0.03 (≈ 0.0622 µM) | 4 (≈ 8.29 µM) | 2 (≈ 4.14 µM) | 0.03 (≈ 0.0622 µM) | 0.03 (≈ 0.0622 µM) |  |  |  | 82.3 | half-life [8]: 20.1 min
CO/N=C(\C(=O)N[C@@H]1C(=O)N2C(C(=O)[O-])=C([n+]3ccc(C)c(C)c3)CC[C@H]12)c1csc(N)n1 | 0.06 (≈ 0.128 µM) | 0.06 (≈ 0.128 µM) | 0.25 (≈ 0.531 µM) | 0.125 (≈ 0.266 µM) | 0.25 (≈ 0.531 µM) | 4 (≈ 8.5 µM) | 0.06 (≈ 0.128 µM) | 0.125 (≈ 0.266 µM) | 128 (≈ 272 µM) | 0.06 (≈ 0.128 µM) | 0.03 (≈ 0.0638 µM) | 4 (≈ 8.5 µM) | 2 (≈ 4.25 µM) | 0.015 (≈ 0.0319 µM) | 0.03 (≈ 0.0638 µM) | 30 | 30 | 31 |  | 
CO/N=C(\C(=O)N[C@@H]1C(=O)N2C(C(=O)[O-])=C([n+]3cccc4c3CCCC4)CC[C@H]12)c1csc(N)n1 | 0.125 (≈ 0.252 µM) | 1 (≈ 2.01 µM) | 2 (≈ 4.03 µM) | 0.25 (≈ 0.503 µM) | 0.5 (≈ 1.01 µM) | 16 (≈ 32.2 µM) | 0.125 (≈ 0.252 µM) | 1 (≈ 2.01 µM) | 128 (≈ 258 µM) | 4 (≈ 8.06 µM) | 0.125 (≈ 0.252 µM) | 8 (≈ 16.1 µM) | 2 (≈ 4.03 µM) | 0.06 (≈ 0.121 µM) | 0.06 (≈ 0.121 µM) |  |  |  |  | 
CC(C)(O/N=C(\C(=O)N[C@@H]1C(=O)N2C(C(=O)[O-])=C(C[n+]3ccccc3)CS[C@H]12)c1csc(N)n1)C(=O)O [CEFTAZIDIME] | 0.06 (≈ 0.11 µM) | 0.125 (≈ 0.229 µM) | 32 (≈ 58.5 µM) |  | 0.06 (≈ 0.11 µM) | 0.5 (≈ 0.915 µM) | 0.06 (≈ 0.11 µM) | 0.5 (≈ 0.915 µM) | 2 (≈ 3.66 µM) |  | 0.125 (≈ 0.229 µM) | 16 (≈ 29.3 µM) | 8 (≈ 14.6 µM) | 0.06 (≈ 0.11 µM) | 0.06 (≈ 0.11 µM) |  |  |  | 100 | half-life [12]: 22.9 min
CO/N=C(\C(=O)N[C@@H]1C(=O)N2C(C(=O)[O-])=C(C[n+]3ccccc3)CS[C@H]12)c1csc(N)n1 |  |  |  |  |  |  |  |  |  |  |  |  |  |  |  | 30 | 30 | 30 |  | 
CO/N=C(\C(=O)N[C@@H]1C(=O)N2C(C(=O)[O-])=C(C[n+]3ccccc3)CC[C@H]12)c1csc(N)n1 |  |  |  |  |  |  |  |  |  |  |  |  |  |  |  | 35 | 26 | 26 | 87.9 | half-life [12]: 22.9 min
Cc1cc[n+](C2=C(C(=O)[O-])N3C(=O)[C@@H](NC(=O)/C(=N\OCc4ccccc4)c4csc(N)n4)[C@H]3CC2)cc1C | 2 (≈ 3.66 µM) | 1 (≈ 1.83 µM) | 8 (≈ 14.6 µM) | 4 (≈ 7.32 µM) | 0.125 (≈ 0.229 µM) | 128 (≈ 234 µM) | 0.06 (≈ 0.11 µM) | 2 (≈ 3.66 µM) | 128 (≈ 234 µM) | 8 (≈ 14.6 µM) | 1 (≈ 1.83 µM) | 2 (≈ 3.66 µM) | 1 (≈ 1.83 µM) | 0.015 (≈ 0.0274 µM) | 0.03 (≈ 0.0549 µM) |  |  |  |  | 
